Experimental data as given in ChEMBL document CHEMBL3763082, “Design and synthesis of novel hybrid sydnonimine and prodrug useful for glaucomatous optic neuropathy” (Bioorg Med Chem Lett, 2016).
Values belong to the compound of their own block, whether it stands above or below them. Calls of active or inactive are those of the source. The calls are words filed in the database; no cut-off is given here.

Assays:
[1] = Half life of compound in 0.5 M phosphate buffer at pH 7.4 at 25 degC by LC/MS analysis; assay type: physicochemical; conditions: for t1/2: buffer; for half-life: phosphate buffer
[2] = Half life of compound in 0.5 M phosphate buffer at pH 6.5 at 25 degC by LC/MS analysis; assay type: physicochemical; conditions: for t1/2: buffer; for half-life: phosphate buffer
661W = experiment: Increase in number of mouse 661W cells at 10 to 50 uM after 24 hrs by MTT assay relative to vehicle control; assay type: functional, cell-based
How it was run: (§1)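 About 3000 NTM5 trabecular meshwork cells or transformed 661 W photoreceptor cells seeded per well, exposed to 10, 50 or 100 μM for 24 h; vehicle DMEM/DMSO (1 mL/10 μL). Viability by MTT-type kit (tetrazolium reduced to formazan), absorbance 490 nm; eight biological replicates.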

[3] = Upregulation of SOD in H2O2-induced mouse 661W cells at 50 to 100 uM by Cayman's superoxide dismutase assay; assay type: functional
How it was run: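 SOD activity in 661 W cells treated with test agent in combination with H2O2, vehicle DMEM plus DMSO; commercial kit detecting superoxide generated by xanthine oxidase/hypoxanthine with a tetrazolium salt, per manufacturer's instructions.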

Rhesus monkey = experiment: Suppression of elevated intraocular pressure in lasered monkey eye at 150 ug at 6 hrs; assay type: functional, Macaca mulatta
[4] = Cytotoxicity against human NTM5 cells assessed as cell viability at 100 uM after 24 hrs by MTT assay; assay type: cell-based; how it was run: as §1
[5] = Cytotoxicity against mouse 661W cells assessed as cell viability at 100 uM after 24 hrs by MTT assay; assay type: cell-based; how it was run: as §1
[6] = Induction of nitric oxide release in 50 mM phosphate buffer at pH 7.4 after 10 mins by Greiss assay; assay type: physicochemical; conditions: pH 7.4, 10 min
[7] = Neuroprotective effect against H2O2-induced oxidative stress in mouse 661W cells assessed as cell viability at 50 to 100 uM by MTT assay relative to control; assay type: functional, cell-based

- t1/2 [1]: 9 months
- t1/2 [2]: 18 months
SMILES: CC(OC(=O)[N-]c1c[n+](N2CCOCC2)no1)OC(=O)C(C)(C)C (stereo not given)

SMILES: [NH-]c1c[n+](N2CCOCC2)no1
- Activity (661W): inactive
- Activity [3]: inactive

SMILES: CC1(C)CC(O[N+](=O)[O-])CC(C)(C)N1O
- Activity (Rhesus monkey): 20%

SMILES: CC(OC(=O)[N-]c1c[n+](C2CC(C)(C)N(O)C(C)(C)C2)no1)OC(=O)C(C)(C)C (stereo not given)
- t1/2 [1]: 9.1 months
- t1/2 [2]: 15.3 months

SMILES: CC1(C)CC([n+]2cc([NH-])on2)CC(C)(C)N1O.Cl
- half-life [1]: < 24 h
- half-life [2]: < 24 h
- Activity [4]: Non-toxic
- Activity [5]: Non-toxic
- Activity (661W): Active
- Activity [3]: Active
- Activity [6]: Active
- Activity [7]: Active

SMILES: O=[N+]([O-])OCC(CO[N+](=O)[O-])O[N+](=O)[O-] [NITROGLYCERIN]
- Activity (Rhesus monkey): 13%

- half-life [1]: < 24 h
- half-life [2]: < 24 h
- Activity [6]: Active
SMILES: N=c1c[n+](N2CCOCC2)[n-]o1 [LINSIDOMINE]

SMILES: CC1(C)CC(O)CC(C)(C)N1[O]
- Activity (661W): inactive
